Drawing on ChEMBL document CHEMBL4513216, “Probing the Open Global Health Chemical Diversity Library for Multistage-Active Starting Points for Next-Generation Antimalarials” (ACS Infect Dis, 2020), this text covers cytotoxicity for 97 molecules.

The nature of this data set: Toxicity liver stage against HepG2, at 10uM. The class given is cell-based. The following applies: human, HepG2-A16-CD81EGFP cells; read-out: INHIBITION
More on the design: test concentration 10 uM, cell line HepG2-A16-CD81EGFP. An outline of the steps:
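Uninfected HepG2-A16-CD81EGFP cells, 3 × 10^3 per well, 1536-well, plated on prespotted compound at 10 μM final, parasite-free screening media added to match infected plates; puromycin 10 μM positive, DMSO 0.5% negative; run in parallel with 48 h PbLuc assay at 37 °C, 5% CO2; viability by CellTiter-Glo luminescence, normalized to controls.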
For `Cn1ccnc1CN1C(=O)CO[C@H]2CN(Cc3ccc(F)c(F)c3)C[C@H]21`, the cytotoxicity at 10 µM is -2.83%.

For `Cc1cccc(O[C@H]2COCCN(C3CCOCC3)C2)n1`, the cytotoxicity at 10 µM came out at 9.09%.

Take `COc1ccc(CN2CCOC[C@H](Oc3cccnc3)C2)cc1`: the cytotoxicity at 10 µM is -4.03%.

As for `CCN(CC)C1(Cc2cc(CC(C)C)on2)COC1`, the cytotoxicity at 10 µM was 2.23%.

Consider `COc1ccc(CNC[C@H]2Cn3ccnc3CO2)cn1`, for which the cytotoxicity at 10 µM stood at 8.73%.

Consider `CO[C@H]1COCCN(C(=O)c2ccc(C#N)cc2)C1`, for which the cytotoxicity at 10 µM worked out at 4.94%.

For the molecule `CCN(CC)S(=O)(=O)c1ccc2c(c1)N(Cc1ccncc1)C(=O)CS2`, the cytotoxicity at 10 µM was -5.62%.

With `CC(=O)c1ccc(N2CCN(C(=O)c3cnn4c3OCCC4)CC2)cc1`, the cytotoxicity at 10 µM came to 8.44%.

Consider `O=C(Nc1cnc(Oc2ccccc2)nc1)C1CC1`, for which the cytotoxicity at 10 µM worked out at 0.174%.

As for `CCOC1CC2(CCN(C(=O)COC)CC2)c2cc(C)ccc21` (configuration not stated), the cytotoxicity at 10 µM is -142%.

Consider `CC(=O)N1Cc2nccn2CC(CNC(=O)c2ccnnc2)C1` (configuration not stated), for which the cytotoxicity at 10 µM was -138%.

`CS(=O)(=O)NCc1cncc2c1CCN(C(=O)c1ccccn1)C2`: the cytotoxicity at 10 µM amounted to 0.734%.

`O=C(c1ccco1)N1Cc2nccn2CC(Cn2ncccc2=O)C1` (configuration not stated): the cytotoxicity at 10 µM turned out to be 5.09%.

With `O=C(c1cnccn1)N1CCC2(CCN(Cc3ccsc3)CC2)CC1`, the cytotoxicity at 10 µM came to 1.2%.

With `CCS(=O)(=O)Nc1ccc2oc(C)c(C(=O)OC)c2c1`, the cytotoxicity at 10 µM was determined as 5.87%.

`CCN1CCN(C(=O)Cn2ncc3c2c(C)nn3C(C)C)CC1`: the cytotoxicity at 10 µM worked out at 6.5%.

With `CCn1nc(C)c2nnn(CC(=O)Nc3cccc(F)c3)c(=O)c21`, the cytotoxicity at 10 µM was determined as 8.44%.

Consider `O=C(CCn1ccnc1)N1CCC(c2nnc(-c3ccccn3)o2)CC1`, for which the cytotoxicity at 10 µM turned out to be 3.29%.

In the case of `O=S(=O)(N1CCOCC1)N1CCCC(c2ccccn2)C1` (configuration not stated), the cytotoxicity at 10 µM was 2.23%.

With `O[C@H]1CN(Cc2cc3ccccc3o2)CC[C@@]12CCCO2`, the cytotoxicity at 10 µM was -21.9%.

Turning to `Cc1cc(C)nc(C2CCN(C(=O)c3cncnc3C)C2)n1` (configuration not stated), the cytotoxicity at 10 µM was 5.16%.

For `Cc1ccc2c(c1)C(=O)NCC1(CCN(C(=O)c3scnc3C)CC1)O2`, the cytotoxicity at 10 µM is -17.3%.

Take `CCC1CN(CC(=O)NC2(C#N)CCCC2)CCN1CCOC` (configuration not stated): the cytotoxicity at 10 µM stood at 4.56%.

For the molecule `COCCNC(=O)c1ccc(NCc2csc(C)n2)cc1Cl`, the cytotoxicity at 10 µM is 6.81%.

For the molecule `N#Cc1cccnc1N1CCC(Nc2ccccc2)C1` (configuration not stated), the cytotoxicity at 10 µM is -3.37%.

For the molecule `COC(=O)C1CN(Cc2ccn(-c3ccc(F)cc3)n2)C[C@@H](C)O1` (some centres not stated), the cytotoxicity at 10 µM was -4.52%.

In the case of `N#CC1(NC(=O)c2nccc3ccccc23)CCC2(CC1)OCCO2`, the cytotoxicity at 10 µM turned out to be 2.48%.

Consider `COc1ccc2c(c1)CN(c1nc(C)cc(C)n1)CC2`, for which the cytotoxicity at 10 µM is -0.734%.

As for `CCN(CC)c1ccc(CNC(=O)c2cccc(C)n2)cn1`, the cytotoxicity at 10 µM worked out at 9.47%.

Take `Cc1nc(C)c(C(=O)N(C)Cc2cnn(C)c2)s1`: the cytotoxicity at 10 µM is -1.57%.

As for `CCOCCNC(=O)Cc1cccc(I)c1`, the cytotoxicity at 10 µM came to 9.62%.

`Cc1ccc(N2CCCC(N(C)Cc3cc(C)on3)C2)nn1` (configuration not stated): the cytotoxicity at 10 µM came out at 17.5%.

On to `CCCNC(=O)Cn1cc(C#N)c(=O)c2cc(Br)ccc21`, for which the cytotoxicity at 10 µM is -0.842%.

As to `Cc1cnn(CC2CCCCN2CC(=O)Nc2nncs2)c1` (configuration not stated), the cytotoxicity at 10 µM was -0.208%.

Consider `COc1c(C2CCCN2C(=O)c2ccoc2)c(C)nn1C` (configuration not stated), for which the cytotoxicity at 10 µM was determined as 4%.

With `CC(C)c1nnc(CNc2ccc(SC(F)(F)F)cc2)o1`, the cytotoxicity at 10 µM stood at 11.5%.

Turning to `CCN(C(c1cccnc1)c1ccc(F)cc1F)S(C)(=O)=O` (configuration not stated), the cytotoxicity at 10 µM was 10.8%.

On to `CCC(CC)(CC(=O)OC)NC(=O)Nc1nnc(-c2ccccn2)s1`, for which the cytotoxicity at 10 µM was -8.68%.

For the molecule `CC(C)Oc1cccc(CNC(=O)N2CCC(N3CC=CC3)C2)c1` (configuration not stated), the cytotoxicity at 10 µM was 0.477%.

In the case of `Cc1cnn(CC2CCCCN2C(=O)c2ccc(C#N)c(C)n2)c1` (configuration not stated), the cytotoxicity at 10 µM was -1.18%.

For the molecule `O=C(Nc1cccc(Cn2cccn2)c1)N1CCCC(N2CCCC2)C1` (configuration not stated), the cytotoxicity at 10 µM was found to be 4.13%.

Turning to `CSCCC(NC(=O)c1ccccc1)C(=O)N(C)Cc1ccsc1` (configuration not stated), the cytotoxicity at 10 µM was found to be 7.17%.

For `CC(NC(=O)C1CC1)C(=O)N(C)Cc1ccsc1` (configuration not stated), the cytotoxicity at 10 µM turned out to be 3.64%.

For `Cc1cccc(NS(=O)(=O)c2ccc(C#N)nc2)c1C#N`, the cytotoxicity at 10 µM worked out at 0.0489%.

As to `Cc1ccc2cccc(S(=O)(=O)N(C)CC3CCN(C)C3)c2n1` (configuration not stated), the cytotoxicity at 10 µM is 1.5%.

For the molecule `CC(C)(C)CCN1CCN(Cn2nccc2-c2cccnc2)CC1`, the cytotoxicity at 10 µM came to 23.2%.

Take `Cc1ccc(CCNC(=O)NC2CCN(CC(F)(F)F)C2=O)cn1` (configuration not stated): the cytotoxicity at 10 µM was determined as 4.75%.

As to `COc1ccc(OC)c(-n2cnnc2C)c1`, the cytotoxicity at 10 µM was found to be 1.24%.

`Cc1cccc(-n2cc(CNc3ncnc4c3CCNCC4)cn2)c1`: the cytotoxicity at 10 µM turned out to be 3.96%.

For the molecule `CC(C)[C@H]1CN(Cc2c[nH]nn2)C[C@@H]1NC(=O)C1CCOCC1`, the cytotoxicity at 10 µM stood at 22.3%.

As for `CSCC[C@@H](CO)n1ccnc1-c1ccc(C)o1`, the cytotoxicity at 10 µM is 7.02%.

As for `O=C(CN1CCC(c2ccccc2)CC1)NCc1cc2n(n1)CCNC2`, the cytotoxicity at 10 µM came out at 3.03%.

`COc1ccc(CN2CCn3cncc3C2)cc1Cn1cncn1`: the cytotoxicity at 10 µM turned out to be 7.55%.

In the case of `CC(C)c1nc(CNc2nccc(CCC(F)(F)F)n2)cs1`, the cytotoxicity at 10 µM stood at 1.24%.

Turning to `O=C(c1ccncc1Cl)N1CCN(Cc2ccco2)C(CCO)C1` (configuration not stated), the cytotoxicity at 10 µM was -9.84%.

For `Cc1ncsc1CN1CCN(C)C2(CCC(=O)N(CCO)CC2)C1` (configuration not stated), the cytotoxicity at 10 µM was -9.8%.

With `O=C1CC2(CCN(Cc3ccc(C(F)(F)F)nc3)CC2)CN1`, the cytotoxicity at 10 µM was -6.33%.

For `O=C(c1cc(Cn2ccc3ccccc32)[nH]n1)N1CCOCC1`, the cytotoxicity at 10 µM was -1.01%.

For `CN(CCc1nc2cc(Cl)ccc2[nH]1)C(=O)c1ncn[nH]1`, the cytotoxicity at 10 µM was -53.7%.

In the case of `CCOCCn1nc(C)cc1C(=O)N1CC[C@@](O)(COC)C(C)(C)C1`, the cytotoxicity at 10 µM was -1.66%.

For the molecule `CN(CCCC1CCCO1)S(=O)(=O)NCc1ccccc1` (configuration not stated), the cytotoxicity at 10 µM was determined as 2.2%.

`CCN(CC1CCCN(CCc2cccc(OC)c2)C1)C(=O)CN(C)C` (configuration not stated): the cytotoxicity at 10 µM came to 9.05%.

In the case of `Cc1ncc(C(=O)N2CCCC(C(=O)CCc3ccccc3)C2)s1` (configuration not stated), the cytotoxicity at 10 µM turned out to be 19.4%.

`Cc1nc(CN(C)C(=O)c2ccc(Cn3cnnn3)cc2)cs1`: the cytotoxicity at 10 µM was -15.4%.

As for `Cc1cc(N2CCC3(CCCN(CCO)C3=O)C2)nc2cc(Cl)ccc12` (configuration not stated), the cytotoxicity at 10 µM worked out at 3.72%.

Regarding `CCc1nc(NC2CCCN(C(=O)C3CC3)C2)c2cnn(C)c2n1` (configuration not stated), the cytotoxicity at 10 µM is -1.05%.

With `Cc1cc(C)n(CC(C)NC2CCN(Cc3cccnc3)CC2)n1` (configuration not stated), the cytotoxicity at 10 µM turned out to be 2.45%.

Consider `Cc1ccc(C(=O)N2CCCC3(C2)C(=O)N(C)c2ccccc23)c(=O)[nH]1` (configuration not stated), for which the cytotoxicity at 10 µM is -7.52%.

Consider `CCc1cc(N[C@H]2CCC[C@H]2CO)n2nc(C)c(C)c2n1`, for which the cytotoxicity at 10 µM came out at 3.41%.

Turning to `Cc1cc(NCCNc2ncccc2C)n2nc(C)cc2n1`, the cytotoxicity at 10 µM amounted to 2.41%.

Consider `CS(=O)(=O)N(Cc1ccon1)c1ccc(F)cc1`, for which the cytotoxicity at 10 µM amounted to 2.24%.

Turning to `CC(C)(C)OC(=O)NC1CCCN(Cc2cccs2)C1` (configuration not stated), the cytotoxicity at 10 µM was -40.7%.

For the molecule `CC(C)Nc1cc(N2CCC(n3cc(C4CCCC4)nn3)CC2)ncn1`, the cytotoxicity at 10 µM turned out to be 7.81%.

As to `Cc1cc(CN[C@@H](C)C(N)=O)c(C)s1`, the cytotoxicity at 10 µM was -6.55%.

On to `CC(C)C(C)N(Cc1ccccn1)Cc1ccco1` (configuration not stated), for which the cytotoxicity at 10 µM was -1.99%.

For the molecule `O=C(c1cnc2ccccc2c1)N1CCCC(O)(CN2CCCC2)C1` (configuration not stated), the cytotoxicity at 10 µM worked out at 9.27%.

Consider `CNC(=O)c1noc(Cn2ncc3ccccc3c2=O)n1`, for which the cytotoxicity at 10 µM was -5.35%.

`Cc1nnc(NCc2ccccc2S(=O)(=O)N(C)C)c(C#N)c1C`: the cytotoxicity at 10 µM is -8.51%.

For the molecule `c1ccc(-n2ccc(CNC3CCc4ncnn4C3)n2)cc1` (configuration not stated), the cytotoxicity at 10 µM was -2.57%.

As to `Cc1cnn(CC2CCCN2C(=O)c2ccc(-n3cccn3)nc2)c1` (configuration not stated), the cytotoxicity at 10 µM was -15.7%.

On to `Cc1cc(NC(=O)CN(C)C2CCCN(c3cccnn3)C2)n(C)n1` (configuration not stated), for which the cytotoxicity at 10 µM is -12.4%.

With `CN1CCC(NC(=O)NCCNc2ccccn2)CC1`, the cytotoxicity at 10 µM was -1.72%.

`COc1ccc(CNCC2CCN(CC(C)O)CC2)c2ccccc12` (configuration not stated): the cytotoxicity at 10 µM is -11.5%.

Regarding `CCc1ccc(C(=O)N2CCN(CC(C)O)CC2)o1` (configuration not stated), the cytotoxicity at 10 µM was -8.18%.

`COc1cccc2cc(CNC(C)(C)C(=O)N3CCC(O)CC3)oc12`: the cytotoxicity at 10 µM was -12.2%.

Turning to `Cc1cc(C2CCCN(CCCS(=O)(=O)c3ccccc3)C2)n[nH]1` (configuration not stated), the cytotoxicity at 10 µM was -7.64%.

With `Cn1cnnc1C1CCCN(C(=O)c2cc(Cl)c3c(c2)OCO3)C1` (configuration not stated), the cytotoxicity at 10 µM was -1.08%.

As for `Cc1cc(CN(C)C(=O)c2ccc(C(F)(F)F)nc2)no1`, the cytotoxicity at 10 µM was determined as 2.05%.

On to `Cc1cc(C)c(CNC(=O)N2CCCC2c2cccn2C)c(=O)[nH]1` (configuration not stated), for which the cytotoxicity at 10 µM was -2.82%.

Take `Cc1nc2ccccc2nc1CN1CCCC1c1c(C)nn(C)c1C` (configuration not stated): the cytotoxicity at 10 µM is -1.78%.

In the case of `CCOc1ccccc1-c1cc(N)[nH]n1`, the cytotoxicity at 10 µM was 5.75%.

Take `Cc1cccnc1[C@]1(O)CC[C@H]2CN(Cc3cccc(Cl)c3Cl)C[C@H]21`: the cytotoxicity at 10 µM is -5.86%.

Take `Cc1cc(F)ccc1C(=O)N1C[C@@H]2COC[C@]2(CN(C)C)C1`: the cytotoxicity at 10 µM was -142%.

`CN(C)C[C@@H]1CCC[C@@H]2CN(c3ncccn3)C[C@@H]21`: the cytotoxicity at 10 µM came to 5.85%.

On to `Cc1nc(CN2C[C@@H]3CN(C(=O)c4cccn4C)C[C@@H]3C2)cs1`, for which the cytotoxicity at 10 µM is 0.346%.

Turning to `Cc1ccc(CN2C[C@@H]3C[C@H](C(=O)NCC4CC4)N(C)[C@@H]3C2)o1`, the cytotoxicity at 10 µM was -3.63%.

For the molecule `CSc1nc(N)c2c(n1)N=C1COC(=O)C1C2c1cccc(Cl)c1` (configuration not stated), the cytotoxicity at 10 µM was 37.5%.
